We go through two compounds from ChEMBL document CHEMBL4041550, “Structure-Activity Relationship Study of QL47: A Broad-Spectrum Antiviral Agent” (ACS Med Chem Lett, 2017).

Calls of active or inactive are those of the source.

By IC90 is commonly meant the concentration needed for an effect of 90%. In general, CC50 refers to the concentration that lowers cell viability or growth by half. Broadly, the half-life is the time needed for the level to fall by half in the phase considered.

Data set [1] deals with dengue virus type 2. Description: Antiviral activity against Dengue virus serotype 2 strain New Guinea C infected in HuH7 cells measured at 24 hrs post infection by focus forming assay. The class given is functional. Conditions: Thailand/NGS-C/1944, Huh-7, 24 h. In a few lines: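 Huh7 cells infected with DENV2, then treated with a range of compound concentrations. Viral yield measured 24 h later by titration of infectious particles in supernatants; in parallel, cell viability measured. IC90 (1-log10 reduction in infectious progeny) and CC50 derived by non-linear regression. Mean ± SD of experimental duplicates, n ≥ 2 repeats.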

Data set [2] in a line: Cytotoxicity against human HuH7 cells measured after 24 hrs by CellTiter-Glo luminescent cell viability assay. The class given is cell-based, Huh-7. In outline: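 DENV2-infected Huh7 cells treated across a concentration range; cell viability read 24 h later. CC50 (50% cytotoxicity) derived by non-linear regression; mean ± SD of experimental duplicates, n ≥ 2 repeats.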
(ATP-based viability assays read luminescence as a measure of living cells.)

Data set [3] has as its system Enterovirus C. The data set can be described thus: Antiviral activity against Polio virus Chat infected in Vero cells at 4 uM measured at 12 hrs post infection by crystal violet staining based plaque formation assay. The class given is functional, cell-based. In outline:
(§1)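 Vero cells infected with poliovirus or VSV, then treated with 4 μM compound for 12 h (poliovirus) or 6 h (VSV). Infectious virus released to supernatants quantified by plaque-forming assay, plotted relative to DMSO-treated samples. Mean ± SD of experimental duplicates, n ≥ 2 repeats.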

Data set [4] has as its system Vesicular stomatitis Indiana virus. Description: Antiviral activity against Vesicular stomatitis virus Indiana infected in Vero cells at 4 uM measured at 6 hrs post infection by crystal violet staining based plaque formation assay. The class given is functional, cell-based. In a few lines: as §1
In data set [5] the test system is Vero. Description: Antiviral activity against Respiratory syncytial virus A2 infected in Vero cells at 2.5 uM pretreated for 7 days followed by viral infection by crystal violet staining based plaque formation assay. The class given is functional, cell-based. Conditions: Human respiratory syncytial virus A2.
Data set [6] has as its system Kunjin virus. The data set can be described thus: Antiviral activity against West Nile virus Kunjin infected in HuH7 cells at 2 uM measured at 24 hrs post infection by crystal violet staining based plaque formation assay. The class given is functional, cell-based. In outline: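 Huh7 cells infected with West Nile virus, then treated with 2 μM for 24 h. Infectious virus released to supernatants quantified by plaque assay and plotted relative to DMSO-treated samples; mean ± SD of experimental duplicates, n ≥ 2 repeats.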

Data set [7] relates to dengue virus type 2. The data set can be described thus: Antiviral activity against Dengue virus serotype 2 replicon harboring GVD mutant infected in HuH7 cells assessed as reduction in viral RNA translation at 2 uM measured at 6 hrs post infection by luciferase reporter gene assay relative to control. The arrangement: scale not given: the % may be the effect or the level left. The class given is functional. In outline: (§2)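 Huh7 cells transfected with in vitro-transcribed nonreplicative DENV2(GVD) reporter replicon RNA, then treated immediately with compound at 2 or 10 μM. Intracellular firefly luciferase activity read 6 h post-transfection as a measure of RNA translation and expressed relative to DMSO-treated samples. Mean ± SD of experimental duplicates, n = 3 repeats.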
For orientation: Replicon systems follow genome replication, usually without infectious particles.

Data set [8] deals with dengue virus type 2. Description: Antiviral activity against Dengue virus serotype 2 replicon harboring GVD mutant infected in HuH7 cells assessed as reduction in viral RNA translation at 10 uM measured at 6 hrs post infection by luciferase reporter gene assay relative to control. The class given is functional. Also noted: scale not given: the % may be the effect or the level left. In outline:
as §2

For data set [9], the system named is dengue virus type 2. The data set can be described thus: Antiviral activity against Dengue virus serotype 2 strain New Guinea C infected in HuH7 cells assessed as reduction in log-fold change by measuring focus forming unit at 2 uM measured at 24 hrs post infection by focus forming assay relative to control. The format is functional, Thailand/NGS-C/1944. In outline: (§3)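 DENV2-infected Huh7 cells treated with compound at 2 or 10 μM. Infectious virus secreted into culture supernatants at 24 h post-infection/treatment was titred by focus-forming assay. Result expressed as log-fold change relative to DMSO treatment.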

For data set [10], the system named is dengue virus type 2. The data set can be described thus: Antiviral activity against Dengue virus serotype 2 strain New Guinea C infected in HuH7 cells assessed as reduction in log-fold change by measuring focus forming unit at 10 uM measured at 24 hrs post infection by focus forming assay relative to control. The class given is functional, Thailand/NGS-C/1944. In a few lines: as §3

A short description of data set [11]: Half life in mouse hepatic microsomes at 1 uM in presence of NADPH by LC-MS/MS method. The format is ADME, Microsome. The conditions noted are these: liver microsomes. In outline: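 Compound incubated with mouse liver microsomes; half-life (T1/2, min) of the compound reported as a measure of metabolic stability.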
Background: Liver microsomes are vesicles of endoplasmic reticulum, rich in cytochrome P450 enzymes.

Data set [12] has as its system dengue virus type 2. Description: Antiviral activity against Dengue virus serotype 2 strain New Guinea C infected in HuH7 cells at < 10 uM measured at 24 hrs post infection by focus forming assay. The format is functional, cell-based. The conditions noted are these: Thailand/NGS-C/1944. In a few lines:
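Huh7 cells infected with DENV2, then treated with compound; screened at 2 and 10 μM. Infectious virus secreted into supernatant at 24 h post-infection/treatment titrated by focus-forming assay; expressed as log-fold change relative to DMSO. IC90 (1-log10 drop in infectious progeny) from concentration range by non-linear regression; mean ± SD of experimental duplicates, n ≥ 2 repeats.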

Turning to `C=CC(=O)N1CCc2ccc(-n3c(=O)ccc4cnc5ccc(-c6cnn(C)c6)cc5c43)cc21`, in data set [1], it took 0.343 µM to reach the 90% level (IC90). In [2], this compound came in with a CC50 at 24 h of 67 to 68 µM. In addition, the result in data set [3], in [4], in [5] and in [6] was Active. The Activity amounted to 94% in data set [7], 98% in data set [8], 4 log10FFU/ml in data set [9] and 4 log10FFU/ml in [10]. In addition, the half-life at 1 µM in [11] stood at 1.2 min.
`CCC(=O)N1CCc2ccc(-n3c(=O)ccc4cnc5ccc(-c6cnn(C)c6)cc5c43)cc21`: the outcome in [12] was inactive.
